Data on 26 molecules can be found in ChEMBL document CHEMBL5214983, “New Dual P-Glycoprotein (P-gp) and Human Carbonic Anhydrase XII (hCA XII) Inhibitors as Multidrug Resistance (MDR) Reversers in Cancer Cells” (J Med Chem, 2022).

For orientation: Vmax means the top rate of the reaction or transport when substrate is in excess.

The nature of data set [1]: Stability in PBS measured by LC-MS/MS analysis. As to conditions: buffer; call rule not given here. In kind it is physicochemical. The procedure, abridged:
(§1)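 Analyte at 1 μM in PBS or in pooled human plasma, incubated at 37 °C for 0, 30, 60 and 120 min, in triplicate. Internal standard verapamil added, mixture centrifuged, supernatant dried and redissolved. Analyte quantified by LC-MS/MS. Half-life taken from the slope of ln(concentration) versus time. Ketoprofen ethyl ester served as plasma activity reference.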

Data set [2] can be described thus: Stability in human plasma assessed as half-life measured by LC-MS/MS analysis. In kind it is ADME, cell-free. The procedure, abridged:
as §1

Data set [3] has as its target T1, ATP-dependent translocase ABCB1 (Homo sapiens, UniProt P08183). As to the kind of experiment: Inhibition of P-gp in doxorubicin-resistant human HT-29 cells overexpressing P-gp assessed as increase in doxorubicin retention 1 uM in presence of 5 uM doxorubicin measured after 24 hrs by spectrophotometric method. Format: cell-based. The conditions noted are these: ht-29, 24 h. The procedure, abridged: (§2)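 Resistant cells (wild-type, P-gp KO or hCA XII KO; KO lines selected with 1 μg/mL puromycin) exposed to 5 μM doxorubicin alone or with test compound at 1 or 3 μM. Cells washed, trypsinized and extracted in ethanol/0.3 N HCl. Doxorubicin fluorescence read at ex 475/em 553 nm and converted to nmol/mg cell protein with a calibration curve. Mean ± SD, n = 3.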

Data set [4] has as its target T1, ATP-dependent translocase ABCB1. The experiment in a line: Inhibition of P-gp in doxorubicin-resistant human A549 cells overexpressing P-gp assessed as increase in doxorubicin retention 1 uM in presence of 5 uM doxorubicin measured after 24 hrs by spectrophotometric method. In kind it is cell-based. The conditions noted are these: a549, 24 h. The procedure, abridged:
as §2

Data set [5] has the same target. As to the kind of experiment: Inhibition of P-gp in doxorubicin-resistant human HT-29 cells overexpressing P-gp assessed as increase in doxorubicin retention 3 uM in presence of 5 uM doxorubicin measured after 24 hrs by spectrophotometric method. Format: cell-based. The conditions noted are these: ht-29, 24 h. The procedure, abridged:
as §2

For data set [6] the target is unchanged. The experiment in a line: Inhibition of P-gp in doxorubicin-resistant human A549 cells overexpressing P-gp assessed as increase in doxorubicin retention 3 uM in presence of 5 uM doxorubicin measured after 24 hrs by spectrophotometric method. As to conditions: a549, 24 h. Format: cell-based. The procedure, abridged: as §2
For data set [7] the target is unchanged. The experiment in a line: Inhibition of P-gp in human HT-29 cells overexpressing P-gp assessed as Vmax at 1 uM in presence of 0 to 100 uM doxorubicin […]. Format: cell-based. As to conditions: ht-29, 1 µM. The procedure, abridged:
(§3)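 Cells incubated 20 min with 0–100 μM doxorubicin, alone or with compound at 1 or 3 μM. A parallel set was left a further 10 min at 37 °C, then intracellular drug measured. Doxorubicin extruded (nmol/min/mg protein) plotted against initial concentration and fitted to Michaelis–Menten to give Vmax and Km. Mean ± SD.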

For data set [8] the target is unchanged. The experiment in a line: Inhibition of P-gp in human HT-29 cells overexpressing P-gp assessed as Vmax at 3 uM in presence of 0 to 100 uM doxorubicin […]. In kind it is cell-based. The conditions noted are these: ht-29, 3 µM. The procedure, abridged: as §3
Data set [9] shares this target. The experiment in a line: Inhibition of P-gp in doxorubicin-resistant human HT-29 cells overexpressing P-gp assessed as Vmax at 1 uM in presence of 0 to 100 uM doxorubicin […]. In kind it is cell-based. The conditions noted are these: ht-29, 1 µM. The procedure, abridged:
as §3

Data set [10] has the same target. The experiment in a line: Inhibition of P-gp in doxorubicin-resistant human HT-29 cells overexpressing P-gp assessed as Vmax at 3 uM in presence of 0 to 100 uM doxorubicin […]. In kind it is cell-based. The conditions noted are these: ht-29, 3 µM. The procedure, abridged:
as §3

Data set [11] shares this target. The experiment in a line: Inhibition of P-gp in doxorubicin-resistant carbonic anhydrase knockout human HT-29 cells overexpressing P-gp assessed as Vmax at 1 uM in presence of 0 to 100 uM doxorubicin […]. The conditions noted are these: ht-29, 1 µM. In kind it is cell-based. The procedure, abridged: as §3
The target is the same in data set [12]. As to the kind of experiment: Inhibition of P-gp in doxorubicin-resistant carbonic anhydrase knockout human HT-29 cells overexpressing P-gp assessed as Vmax at 3 uM in presence of 0 to 100 uM doxorubicin […]. As to conditions: ht-29, 3 µM. In kind it is cell-based. The procedure, abridged: as §3
Data set [13] has the same target. As to the kind of experiment: Inhibition of P-gp in human A549 cells overexpressing P-gp assessed as Vmax at 1 uM in presence of 0 to 100 uM doxorubicin […]. In kind it is cell-based. As to conditions: a549, 1 µM. The procedure, abridged:
as §3

For data set [14] the target is unchanged. The experiment in a line: Inhibition of P-gp in human A549 cells overexpressing P-gp assessed as Vmax at 3 uM in presence of 0 to 100 uM doxorubicin […]. In kind it is cell-based. The conditions noted are these: a549, 3 µM. The procedure, abridged:
as §3

For data set [15] the target is unchanged. The experiment in a line: Inhibition of P-gp in doxorubicin-resistant human A549 cells overexpressing P-gp assessed as Vmax at 1 uM in presence of 0 to 100 uM doxorubicin […]. The conditions noted are these: a549, 1 µM. In kind it is cell-based. The procedure, abridged: as §3
The target is the same in data set [16]. The experiment in a line: Inhibition of P-gp in doxorubicin-resistant human A549 cells overexpressing P-gp assessed as Vmax at 3 uM in presence of 0 to 100 uM doxorubicin […]. Format: cell-based. As to conditions: a549, 3 µM. The procedure, abridged:
as §3

Data set [17] shares this target. As to the kind of experiment: Inhibition of P-gp in doxorubicin-resistant carbonic anhydrase knockout human A549 cells overexpressing P-gp assessed as Vmax at 1 uM in presence of 0 to 100 uM doxorubicin […]. Format: cell-based. As to conditions: a549, 1 µM. The procedure, abridged: as §3
The target is the same in data set [18]. The experiment in a line: Inhibition of P-gp in doxorubicin-resistant carbonic anhydrase knockout human A549 cells overexpressing P-gp assessed as Vmax at 3 uM in presence of 0 to 100 uM doxorubicin […]. In kind it is cell-based. As to conditions: a549, 3 µM. The procedure, abridged: as §3

T1 sequence (P08183 whole entry): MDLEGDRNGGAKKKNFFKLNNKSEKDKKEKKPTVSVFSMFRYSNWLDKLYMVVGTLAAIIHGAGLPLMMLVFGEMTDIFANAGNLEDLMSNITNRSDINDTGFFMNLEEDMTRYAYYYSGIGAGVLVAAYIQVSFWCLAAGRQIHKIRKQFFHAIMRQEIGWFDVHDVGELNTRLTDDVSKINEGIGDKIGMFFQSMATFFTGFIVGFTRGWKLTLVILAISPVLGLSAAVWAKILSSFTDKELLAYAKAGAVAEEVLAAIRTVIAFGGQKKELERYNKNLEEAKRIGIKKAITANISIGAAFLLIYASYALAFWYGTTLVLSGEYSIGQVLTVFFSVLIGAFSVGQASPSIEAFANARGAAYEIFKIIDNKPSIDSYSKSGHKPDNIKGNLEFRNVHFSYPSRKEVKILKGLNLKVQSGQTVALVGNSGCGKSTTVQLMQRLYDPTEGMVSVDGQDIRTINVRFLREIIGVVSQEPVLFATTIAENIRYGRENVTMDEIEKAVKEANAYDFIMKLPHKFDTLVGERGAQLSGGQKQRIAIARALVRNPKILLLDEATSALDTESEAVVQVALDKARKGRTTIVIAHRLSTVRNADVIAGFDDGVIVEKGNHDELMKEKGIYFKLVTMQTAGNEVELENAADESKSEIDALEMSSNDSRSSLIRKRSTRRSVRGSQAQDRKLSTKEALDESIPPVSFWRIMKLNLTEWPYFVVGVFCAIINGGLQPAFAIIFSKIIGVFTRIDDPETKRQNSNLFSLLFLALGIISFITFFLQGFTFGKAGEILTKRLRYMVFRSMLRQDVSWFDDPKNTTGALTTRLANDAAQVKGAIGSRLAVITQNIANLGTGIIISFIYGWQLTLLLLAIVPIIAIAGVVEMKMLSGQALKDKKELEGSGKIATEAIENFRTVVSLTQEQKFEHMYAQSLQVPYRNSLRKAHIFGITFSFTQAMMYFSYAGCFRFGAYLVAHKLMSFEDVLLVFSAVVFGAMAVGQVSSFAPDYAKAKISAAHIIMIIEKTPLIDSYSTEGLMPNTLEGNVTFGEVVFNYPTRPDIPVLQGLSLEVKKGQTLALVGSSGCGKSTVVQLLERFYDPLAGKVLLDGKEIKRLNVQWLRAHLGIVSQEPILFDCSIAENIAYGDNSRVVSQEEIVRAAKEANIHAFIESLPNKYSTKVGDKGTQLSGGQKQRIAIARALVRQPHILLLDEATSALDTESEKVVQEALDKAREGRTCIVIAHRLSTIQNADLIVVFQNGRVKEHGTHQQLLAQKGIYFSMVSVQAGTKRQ

As to `COc1cc(C(=O)OCCCCCCCN(CCCOC(=O)c2c3ccccc3cc3ccccc23)CCCOc2ccc3ccc(=O)oc3c2)cc(OC)c1OC`, the Stability result in data set [1] and in data set [2] was “Stable” throughout.

For `COc1cc(/C=C/C(=O)OCCCN(CCCCCCOC(=O)c2c3ccccc3cc3ccccc23)CCCOc2ccc3ccc(=O)oc3c2)cc(OC)c1OC`, the Stability result in data set [1] and in data set [2] was “Stable” each time.

With `COc1cc(/C=C/C(=O)OCCCN(CCCCCCCOC(=O)c2cc(OC)c(OC)c(OC)c2)CCCOc2ccc3ccc(=O)oc3c2)cc(OC)c1OC`, the Stability result in [1] and in [2] was “Stable” in each case.

`COc1cc(C(=O)OCCCN(CCCCCOC(=O)c2c3ccccc3cc3ccccc23)CCCOc2ccc3ccc(=O)oc3c2)cc(OC)c1OC`: the Stability entry in data set [1] and in data set [2] was “Stable” throughout.

Regarding `COc1cc(/C=C/C(=O)OCCCN(CCCCCOC(=O)c2cc(OC)c(OC)c(OC)c2)CCCOc2ccc3ccc(=O)oc3c2)cc(OC)c1OC`, the Stability result in data set [1] and in data set [2] was “Stable” throughout.

Regarding `O=C(OCCCCCCCN(CCCOC(=O)c1c2ccccc2cc2ccccc12)CCCOc1ccc2ccc(=O)oc2c1)c1c2ccccc2cc2ccccc12`, the Stability result in data set [1] and in [2] was “Stable” throughout.

As to `COc1cc(C(=O)OCCCN(CCCCCCOC(=O)c2c3ccccc3cc3ccccc23)CCCOc2ccc3ccc(=O)oc3c2)cc(OC)c1OC`, the Stability entry in [1] and in [2] was “Stable” each time.

For the molecule `COc1cc(C(=O)OCCCCCCN(CCCOC(=O)c2cc(OC)c(OC)c(OC)c2)CCCOc2ccc3ccc(=O)oc3c2)cc(OC)c1OC`, the Stability result in [1] and in data set [2] was “Stable” throughout. In addition, the “inhibition (INH)” value in data set [3], in [4], in data set [5] and in data set [6] was “Active” throughout. Further, the Vmax in data set [7] turned out to be 3.21 µmol/min; in data set [8], 3.28 µmol/min; in data set [9], 4.73 µmol/min; in data set [10], 3.8 µmol/min; in data set [11], 4.27 µmol/min; in [12], 3.45 µmol/min. Also, the Vmax in data set [13] was found to be 2.43 µmol/min; in data set [14], 2.41 µmol/min; in data set [15], 5.27 µmol/min; in data set [16] it was 4.14 µmol/min; in data set [17] it was 3.6 µmol/min; in [18], 2.92 µmol/min.

On to `COc1cc(/C=C/C(=O)OCCCN(CCCCCCCOC(=O)c2c3ccccc3cc3ccccc23)CCCOc2ccc3ccc(=O)oc3c2)cc(OC)c1OC`, for which the Stability result in data set [1] and in data set [2] was “Stable” each time.

For `COc1cc(C(=O)OCCCCCN(CCCOC(=O)c2c3ccccc3cc3ccccc23)CCCOc2ccc3ccc(=O)oc3c2)cc(OC)c1OC`, the Stability result in data set [1] and in data set [2] was “Stable” throughout.

As for `COc1cc(C(=O)OCCCCCCN(CCCOC(=O)c2c3ccccc3cc3ccccc23)CCCOc2ccc3ccc(=O)oc3c2)cc(OC)c1OC`, the Stability entry in data set [1] and in [2] was “Stable” throughout.

`COc1cc(/C=C/C(=O)OCCCN(CCCCCCOC(=O)c2cc(OC)c(OC)c(OC)c2)CCCOc2ccc3ccc(=O)oc3c2)cc(OC)c1OC`: the Stability result in data set [1] and in data set [2] was “Stable” each time.

As for `COc1cc(/C=C/C(=O)OCCCCCCN(CCCOC(=O)c2c3ccccc3cc3ccccc23)CCCOc2ccc3ccc(=O)oc3c2)cc(OC)c1OC`, the Stability result in data set [1] and in data set [2] was “Stable” each time.

Take `COc1cc(/C=C/C(=O)OCCCCCN(CCCOC(=O)c2c3ccccc3cc3ccccc23)CCCOc2ccc3ccc(=O)oc3c2)cc(OC)c1OC`: the Stability result in [1] and in data set [2] was “Stable” throughout.

With `COc1cc(/C=C/C(=O)OCCCN(CCCCCOC(=O)c2c3ccccc3cc3ccccc23)CCCOc2ccc3ccc(=O)oc3c2)cc(OC)c1OC`, the Stability entry in [1] and in [2] was “Stable” throughout.

Take `COc1cc(/C=C/C(=O)OCCCCCCCN(CCCOC(=O)c2cc(OC)c(OC)c(OC)c2)CCCOc2ccc3ccc(=O)oc3c2)cc(OC)c1OC`: the Stability entry in [1] and in [2] was “Stable” in each case.

`COc1cc(/C=C/C(=O)OCCCCCCCN(CCCOC(=O)c2c3ccccc3cc3ccccc23)CCCOc2ccc3ccc(=O)oc3c2)cc(OC)c1OC`: the Stability entry in data set [1] and in [2] was “Stable” each time.

For `COc1cc(/C=C/C(=O)OCCCCCCCN(CCCOC(=O)/C=C/c2cc(OC)c(OC)c(OC)c2)CCCOc2ccc3ccc(=O)oc3c2)cc(OC)c1OC`, the Stability entry in data set [1] and in data set [2] was “Stable” in each case.

`O=C(OCCCCCCN(CCCOC(=O)c1c2ccccc2cc2ccccc12)CCCOc1ccc2ccc(=O)oc2c1)c1c2ccccc2cc2ccccc12`: the Stability result in [1] and in data set [2] was “Stable” each time.

For `COc1cc(/C=C/C(=O)OCCCCCN(CCCOC(=O)c2cc(OC)c(OC)c(OC)c2)CCCOc2ccc3ccc(=O)oc3c2)cc(OC)c1OC`, the Stability entry in data set [1] and in data set [2] was “Stable” throughout.

Turning to `COc1cc(/C=C/C(=O)OCCCCCN(CCCOC(=O)/C=C/c2cc(OC)c(OC)c(OC)c2)CCCOc2ccc3ccc(=O)oc3c2)cc(OC)c1OC`, the Stability result in data set [1] and in [2] was “Stable” each time.

`COc1cc(C(=O)OCCCN(CCCCCCCOC(=O)c2c3ccccc3cc3ccccc23)CCCOc2ccc3ccc(=O)oc3c2)cc(OC)c1OC`: the Stability result in [1] and in [2] was “Stable” each time.

For the molecule `COc1cc(/C=C/C(=O)OCCCCCCN(CCCOC(=O)c2cc(OC)c(OC)c(OC)c2)CCCOc2ccc3ccc(=O)oc3c2)cc(OC)c1OC`, the Stability result in data set [1] and in data set [2] was “Stable” in each case.

Regarding `COc1cc(/C=C/C(=O)OCCCCCCN(CCCOC(=O)/C=C/c2cc(OC)c(OC)c(OC)c2)CCCOc2ccc3ccc(=O)oc3c2)cc(OC)c1OC`, the Stability entry in data set [1] and in data set [2] was “Stable” in each case.

`COc1cc(C(=O)OCCCCCCCN(CCCOC(=O)c2cc(OC)c(OC)c(OC)c2)CCCOc2ccc3ccc(=O)oc3c2)cc(OC)c1OC`: the Stability entry in [1] and in [2] was “Stable” throughout.

Regarding `O=C(OCCCCCN(CCCOC(=O)c1c2ccccc2cc2ccccc12)CCCOc1ccc2ccc(=O)oc2c1)c1c2ccccc2cc2ccccc12`, the Stability result in [1] and in data set [2] was “Stable” each time.
